# ChEMBL document CHEMBL3758131, “Towards new 5-HT7 antagonists among arylsulfonamide derivatives of (aryloxy)ethyl-alkyl amines: Multiobjective based design, synthesis, and antidepressant and anxiolytic properties” (Eur J Med Chem, 2016)
# Key:
# Mus musculus [1] = test: Anxiolytic activity in ip dosed albino Swiss mouse assessed as increase in number of shocks accepted measured over 1 min, 15 secs by four plates test; assay type: functional; settings: read-out: MED
# How it was run: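 Male Albino Swiss mice, ip injection 60 min before test. Four-plate cage; after 15 s of habituation, each plate-to-plate crossing during a 1-min session is punished with a 0.8 mA, 0.5 s foot shock, followed by a 3-s shock-free interval. Number of shocks accepted is counted.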
# Mus musculus [2] = test: Antidepressant activity in ip dosed C57BL/6J mouse assessed as reduction in immobility time of mouse by tail suspension test; assay type: functional; settings: read-out: MED
# Rattus norvegicus = test: Antidepressant activity in ip dosed Wistar rat assessed as reduction in immobility time of rat by forced swim test; assay type: functional; settings: read-out: MED
# How it was run: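 Male Wistar rats (220-250 g), ip injection 30 min before test. Day 1: 15-min pre-swim in a cylinder with 15 cm of water at 25 °C, then drying under a lamp. Next day: total immobility recorded over the whole 5-min test, with fresh water for each rat.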
# Mus musculus [3] = test: Antidepressant activity in C57BL/6J mouse assessed as average force at […] mg/kg, ip measured over 6 mins by tail suspension test (reference value: 0.281 +/- 0.018 to 0.359 +/- 0.027 N); assay type: functional
# Mus musculus [4] = test: Antidepressant activity in C57BL/6J mouse assessed as average force at […], ip measured over 6 mins by tail suspension test (reference value: 0.281 +/- 0.018 to 0.359 +/- 0.027 N); assay type: functional
# Mus musculus [5] = test: Toxicity in ip dosed C57BL/6J mouse assessed as effect on spontaneous locomotory activity at MED measured over 1 min 15 secs; assay type: organism-based; settings: in vivo
# Mus musculus [6] = test: Antidepressant activity in C57BL/6J mouse assessed as immobility time at 5 mg/kg, ip measured over 6 mins by tail suspension test (reference value: 160.7 +/- 12 to 170.6 +/- 9 sec); assay type: functional
# Mus musculus [7] = test: Antidepressant activity in C57BL/6J mouse assessed as number of events at 10 mg/kg, ip measured over 6 mins by tail suspension test (reference value: 1325.1 +/- 77.8 to 1773.4 +/- 109.9); assay type: functional
# Mus musculus [8] = test: Antidepressant activity in C57BL/6J mouse assessed as immobility time at […] mg/kg, ip measured over 6 mins by tail suspension test (reference value: 160.7 +/- 12 to 170.6 +/- 9 sec); assay type: functional
# Mus musculus [9] = test: Antidepressant activity in C57BL/6J mouse assessed as number of events at 5 mg/kg, ip measured over 6 mins by tail suspension test (reference value: 1325.1 +/- 77.8 to 1773.4 +/- 109.9); assay type: functional
# Mus musculus [10] = test: Antidepressant activity in C57BL/6J mouse assessed as average force at 10 mg/kg, ip measured over 6 mins by tail suspension test (reference value: 0.281 +/- 0.018 to 0.359 +/- 0.027 N); assay type: functional
# Mus musculus [11] = test: Toxicity in ip dosed albino Swiss mouse assessed as effect on spontaneous locomotory activity at MED measured over 2 to 6 mins; assay type: organism-based; settings: in vivo
# How it was run: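 Male Albino Swiss mice (22–28 g) received drug i.p. 60 min before testing, in 1% aqueous Tween 80 or distilled water. Each mouse was habituated alone in a plastic cage for 30 min, then ambulation was counted from 2 to 6 min. Groups of 6–10 animals, each used once.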
# Mus musculus [12] = test: Antidepressant activity in C57BL/6J mouse assessed as immobility time at […], ip measured over 6 mins by tail suspension test (reference value: 160.7 +/- 12 to 170.6 +/- 9 sec); assay type: functional
# Mus musculus [13] = test: Antidepressant activity in C57BL/6J mouse assessed as immobility time at 10 mg/kg, ip measured over 6 mins by tail suspension test (reference value: 160.7 +/- 12 to 170.6 +/- 9 sec); assay type: functional
# Mus musculus [14] = test: Antidepressant activity in C57BL/6J mouse assessed as number of events at […], ip measured over 6 mins by tail suspension test (reference value: 1325.1 +/- 77.8 to 1773.4 +/- 109.9); assay type: functional
# Mus musculus [15] = test: Toxicity in ip dosed C57BL/6J mouse assessed as effect on spontaneous locomotory activity at MED measured over 6 mins; assay type: organism-based; settings: in vivo, 0.1 h
# How it was run: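 Mice habituated 30 min in individual cages, then ambulation counted over a period matching each behavioural test: 6 min for the tail suspension test and 1 min 15 s for the four-plate test. Compounds given ip at the active doses.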
# Mus musculus [16] = test: Antidepressant activity in C57BL/6J mouse assessed as average force at 5 mg/kg, ip measured over 6 mins by tail suspension test (reference value: 0.281 +/- 0.018 to 0.359 +/- 0.027 N); assay type: functional
# Mus musculus [17] = test: Antidepressant activity in C57BL/6J mouse assessed as number of events at […] mg/kg, ip measured over 6 mins by tail suspension test (reference value: 1325.1 +/- 77.8 to 1773.4 +/- 109.9); assay type: functional
# Mus musculus [18] = test: Antidepressant activity in albino Swiss mouse assessed as decrease in immobility time at 10 mg/kg, ip by forced swim test; assay type: functional
structure (smiles),measurement,setting,value
CC1CCN(CC[C@H]2CCCN2S(=O)(=O)c2cccc(O)c2)CC1,minimal effective dose,Mus musculus [1],1 mg/kg
same,minimal effective dose,Mus musculus [2],2.5 mg/kg
same,minimal effective dose,Rattus norvegicus,1.25 mg/kg
same,Activity,Mus musculus [3],0.396 N
same,Activity,Mus musculus [4],0.449 N
same,Activity,Mus musculus [5],Non-toxic
same,Time,Mus musculus [6],170.6 s
same,Activity,Mus musculus [7],1600.1
same,Time,Mus musculus [8],139.5 s
same,Activity,Mus musculus [9],1604.7
same,Activity,Mus musculus [10],0.311 N
same,Activity,Mus musculus [11],Non-toxic
same,Time,Mus musculus [12],151 s
same,Time,Mus musculus [13],186.1 s
same,Activity,Mus musculus [14],1467.1
same,Activity,Mus musculus [15],Non-toxic
same,Activity,Mus musculus [16],0.363 N
same,Activity,Mus musculus [17],1764.8
same,inhibition in vivo at 10 mg/kg,Mus musculus [18],31%
